# Measurements as given in ChEMBL document CHEMBL4257500, “Design, synthesis and antimycobacterial activity of hybrid molecules combining pyrazinamide with a 4-phenylthiazol-2-amine scaffold” (Medchemcomm, 2018).
# Experiments:
# [1] = system: Mycobacterium tuberculosis; assay: Antimycobacterial activity against Mycobacterium tuberculosis H37Rv ATCC 27294 incubated in dark for 5 days by Alamar Blue assay; type: functional; conditions: H37Rv ATCC 27294, 120 h
# Outline: (§1)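 Middlebrook 7H9 broth with 0.4% glycerol and 10% OADC, pH 6.6. Compounds in DMSO, final 100–1.56 µg/mL by twofold steps. Inoculum 0.5–1.0 McFarland in saline, diluted 10⁻¹. Static incubation at 37 °C, dark, humid, 5 days. Alamar Blue (resazurin/Tween 80) added, read after 24 h. MIC = lowest concentration preventing the blue-to-pink change by eye; turbidity also inspected. Isoniazid control.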
# [2] = system: Mycobacterium kansasii; assay: Antimycobacterial activity against Mycobacterium kansasii Hauduroy ATCC 12478 incubated in dark for 5 days by Alamar Blue assay; type: functional, Mycobacterium kansasii ATCC 12478; conditions: 120 h
# [3] = system: Mycobacterium avium; assay: Antimycobacterial activity against Mycobacterium avium subsp. avium Chester ATCC 15769 incubated in dark for 5 days by Alamar Blue assay; type: functional; conditions: Chester ATCC 15769, 120 h; outline: as §1
# [4] = system: Mycolicibacterium smegmatis; assay: Antimycobacterial activity against Mycobacterium smegmatis ATCC 607 incubated in dark for 48 hrs by resazurin assay; type: functional; conditions: ATCC 607, 48 h
# Outline: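 Broth microdilution in Middlebrook 7H9 with glycerol and OADC, pH 6.6. Inoculum 0.5–1.0 McFarland, diluted 1:20 in broth. Compounds in DMSO by binary dilution, final 3.91–500 µg/mL; DMSO ≤2.5% v/v. Sealed plates kept dark, 37 °C, no agitation. After 48 h, 0.01% resazurin added; read after a further 2.5 h. Run in duplicate.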
# [5] = Solubility of compound in DMSO at 15 mg at 55 to 80 degC; type: physicochemical
# [6] = system: Mycobacterium tuberculosis; assay: Antimycobacterial activity against Mycobacterium tuberculosis H37Rv assessed as growth inhibition at 6.25 ug/ml by BACTEC 460 radiometric assay relative to control; type: functional; conditions: read-out: GI
# [7] = Solubility of compound in DMSO at 15 mg at room temperature; type: physicochemical
# [8] = system: HepG2; assay: Cytotoxicity against human HepG2 cells assessed as decrease in cell viability after 24 hrs by MTS assay; type: cell-based; conditions: HepG2, 24 h
# Outline: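 HepG2 (passage 32–34) seeded at 1×10^4 cells/well and treated 24 h later. Compounds in DMSO, 0.1–1000 µM depending on solubility; DMSO ≤1%. Triplicates at 37 °C, 5% CO2 for 24 h. MTS reagent (CellTiter 96 AQueous One) for 2 h, absorbance at 490 nm. IC50 by nonlinear regression of absorbance relative to untreated cells.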
# [9] = Selectivity index, ratio of IC50 for human HepG2 cells to MIC for Mycobacterium tuberculosis H37Rv ATCC 27294; type: toxicity; conditions: read-out: Selectivity Index
# Outline: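 SI = HepG2 IC50 / Mtb H37Rv MIC, with MIC converted to µM (µg/mL ÷ MW). HepG2 cells (passage 32–34) seeded at 1×10^4 per well. Treated after 24 h with 0.1–1000 µM depending on solubility, DMSO ≤1%, triplicates, 37 °C, 5% CO2, 24 h. Viability read by MTS-type reagent at 490 nm after 2 h. IC50 from nonlinear regression.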
# [10] = system: HepG2; assay: Cytotoxicity against human HepG2 cells assessed as decrease in cell viability after 24 hrs by CellTox green assay; type: cell-based; conditions: HepG2, 24 h
# Outline: (§2)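 HepG2 seeded at 1×10^4 cells/well, dosed the next day with compounds in DMSO at 0.1–500 µM; DMSO ≤1%. Triplicates at 37 °C, 5% CO2. CellTox Green reagent added after 24 h exposure, 15 min at room temperature, fluorescence Ex 485/Em 520 nm. Reading repeated 24 h later for the 48 h value. IC50 by nonlinear regression against untreated control.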
# [11] = system: HepG2; assay: Cytotoxicity against human HepG2 cells assessed as decrease in cell viability after 48 hrs by CellTox green assay; type: cell-based; conditions: HepG2, 48 h; outline: as §2
SMILES,MIC [1],MIC [2] [µg/mL],MIC [3] [µg/mL],MIC [4] [µg/mL],solubility [5],inhibition of growth at 6.25 µg/mL [6] [%],solubility [7],IC50 [8] [µM],selectivity ratio [9],IC50 [10] [µM],IC50 [11] [µM]
O=C(Nc1nc(-c2ccccn2)cs1)c1cnc(Cl)cn1,> 50 µg/mL,> 50,> 50,> 125,Soluble,–,–,–,–,–,–
Cc1cnc(NC(=O)c2cnc(C(C)(C)C)c(Cl)n2)s1,–,–,–,–,–,15 to 65,–,–,–,–,–
O=C(Nc1nc(-c2ccc(F)cc2)cs1)c1cnccn1,> 12.5 µg/mL,> 12.5,> 12.5,> 250,–,–,Insoluble,–,–,–,–
O=C(Nc1nc(-c2ccccc2)cs1)c1cnc(Cl)cn1,> 100 µg/mL,> 100,> 100,> 500,Soluble,–,–,–,–,–,–
O=C(Nc1nc(-c2ccccc2)cs1)c1cncc(Cl)n1,> 50 µg/mL,> 50,–,> 500,Soluble,–,–,–,–,–,–
O=C(Nc1nc(-c2ccccn2)cs1)c1cnccn1,22.1 µM,> 50,> 50,> 125,Soluble,–,–,> 25,> 1.1,–,–
CO[C@H]1/C=C/O[C@@]2(C)Oc3c(C)c(O)c4c(O)c(c(/C=N/N5CCN(C)CC5)c(O)c4c3C2=O)NC(=O)/C(C)=C\C=C\[C@H](C)[C@H](O)[C@@H](C)[C@@H](O)[C@@H](C)[C@H](OC(C)=O)[C@@H]1C [RIFAMPIN],0.78 to 1.56 µg/mL,0.78 to 1.56,0.78 to 1.56,0.78 to 1.56,–,–,–,–,–,–,–
O=C(Nc1nccs1)c1cncc(Cl)n1,–,–,–,–,–,15 to 65,–,–,–,–,–
O=C(Nc1nc(-c2ccc(Cl)cc2)cs1)c1cncc(Cl)n1,> 12.5 µg/mL,> 12.5,> 12.5,62.5,–,–,Soluble,–,–,–,–
COc1ccc(-c2csc(NC(=O)c3cnccn3)n2)cc1OC,> 50 µg/mL,> 50,> 50,> 125,–,–,Soluble,–,–,–,–
CC(C)(C)c1ncc(C(=O)Nc2nccs2)nc1Cl,–,–,–,–,–,15 to 65,–,–,–,–,–
COc1ccc(-c2csc(NC(=O)c3cnc(Cl)cn3)n2)cc1OC,> 12.5 µg/mL,> 12.5,> 12.5,> 250,–,–,Insoluble,–,–,–,–
O=C(Nc1nc(-c2ccc(F)cc2)cs1)c1cnc(Cl)cn1,9.4 µM,12.5,> 50,> 500,–,–,Soluble,24.8,2.7,22.4,18.1
O=C(O)c1cn(C2CC2)c2cc(N3CCNCC3)c(F)cc2c1=O [CIPROFLOXACIN],0.098 to 0.195 µg/mL,0.098 to 0.195,0.098 to 0.195,0.098 to 0.195,–,–,–,–,–,–,–
O=C(Nc1nc(-c2ccccc2)cs1)c1cnccn1,> 50 µg/mL,> 50,–,> 250,–,–,Soluble,–,–,–,–
COc1ccc(-c2csc(NC(=O)c3cncc(Cl)n3)n2)cc1,4.5 µM,12.5,> 12.5,62.5,–,–,Insoluble,> 25,> 5.6,–,–
NNC(=O)c1ccncc1 [ISONIAZID],0.1 to 0.2 µg/mL,12.5 to 25,6.25 to 12.5,7.8 to 15.6,–,–,Soluble,–,–,–,–
COc1ccc(-c2csc(NC(=O)c3cnccn3)n2)cc1,> 100 µg/mL,> 100,> 100,> 250,–,–,Soluble,–,–,–,–
Cc1csc(NC(=O)c2cncc(Cl)n2)n1,–,–,–,–,–,15 to 65,–,–,–,–,–
O=C(Nc1nc(-c2ccc(F)cc2)cs1)c1cncc(Cl)n1,2.3 µM,0.78,0.78,> 250,–,–,Soluble,> 50,> 21.5,> 50,> 50
O=C(Nc1nc(-c2ccc(Cl)cc2)cs1)c1cnccn1,> 12.5 µg/mL,> 12.5,> 12.5,62.5,–,–,Insoluble,–,–,–,–
Cc1cnc(NC(=O)c2cncc(Cl)n2)s1,–,–,–,–,–,15 to 65,–,–,–,–,–
Cc1csc(NC(=O)c2cnc(C(C)(C)C)c(Cl)n2)n1,–,–,–,–,–,15 to 65,–,–,–,–,–
O=C(Nc1nc(-c2ccccn2)cs1)c1cncc(Cl)n1,> 50 µg/mL,> 50,> 50,> 125,Soluble,–,–,–,–,–,–
COc1ccc(-c2csc(NC(=O)c3cncc(Cl)n3)n2)cc1OC,4.1 µM,> 12.5,> 12.5,> 125,–,–,Insoluble,> 25,> 6,–,–
COc1ccc(-c2csc(NC(=O)c3cnc(Cl)cn3)n2)cc1,4.5 µM,> 50,> 50,> 500,Soluble,–,–,> 75,> 16.7,–,–
O=C(Nc1nc(-c2ccc(Cl)cc2)cs1)c1cnc(Cl)cn1,> 50 µg/mL,> 50,> 50,> 500,–,–,Soluble,–,–,–,–
